Results: ChEMBL document CHEMBL1806353, “Synthesis of antitrypanosomal 1,2-dioxane derivatives based on a natural product scaffold” (Bioorg Med Chem Lett, 2011)
pIC50: −log10 of the molar value.

test system: Trypanosoma brucei brucei; assay: Antitrypanosomal activity against blood stream form of Trypanosoma brucei brucei BF427 after 48 hrs by Alamar Blue assay; assay type: functional, organism-based; conditions: BF427, 48 h
Summary of the method: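 Bloodstream-form T. b. brucei 427, starting inoculum 2 × 10³ parasites per well, exposed to 2-fold serial drug dilutions in HMI-9 with 10% FBS for 48 h at 37 °C, 5% CO₂. Final DMSO no more than 0.08%. Alamar Blue then added for a further 4 h, fluorescence read at 544/590 nm. IC50 from three biological replicates, each averaging three technical replicates.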

Compound | pIC50
C=C[C@@H]1CC[C@@H](CC(=O)OCc2ccccc2)OO1 | 5.52
CCOC(=O)/C=C\[C@@H]1CC[C@@H](CC(=O)OCc2ccccc2)OO1 | 5.87
CCOC(=O)/C=C/[C@@H]1CC[C@@H](CC(=O)OCc2ccccc2)OO1 | 6.21
CC(=O)/C=C\[C@@H]1CC[C@@H](CC(=O)OCc2ccccc2)OO1 | 5.73
CC(C)(C)OC(=O)/C=C\[C@@H]1CC[C@@H](CC(=O)OCc2ccccc2)OO1 | 6.43
CC(C)(C)OC(=O)/C=C/[C@@H]1CC[C@@H](CC(=O)OCc2ccccc2)OO1 | 6.70
O=C(/C=C\[C@@H]1CC[C@@H](CC(=O)OCc2ccccc2)OO1)OCc1ccccc1 | 6.62
O=C(/C=C/[C@@H]1CC[C@@H](CC(=O)OCc2ccccc2)OO1)OCc1ccccc1 | 6.19
CC(=O)/C=C/[C@@H]1CC[C@@H](CC(=O)OCc2ccccc2)OO1 | 6.05
O=C(C[C@@H]1CC[C@@H](/C=C\C(=O)c2ccccc2)OO1)OCc1ccccc1 | 6.24
O=C(C[C@@H]1CC[C@@H](/C=C/C(=O)c2ccccc2)OO1)OCc1ccccc1 | 6.29
N=C(N)c1ccc(OCCCCCOc2ccc(C(=N)N)cc2)cc1 | 6.07
N#CC=C[C@@H]1CC[C@@H](CC(=O)OCc2ccccc2)OO1 (mixture of isomers) | 5.50
